Rows were chosen to be rich in hits. Some 3.5% of all compounds tested hit in one or more screens of this group.
MrgX1 PAM = positive allosteric modulators of MrgX1, primary screen, HEK293 cells, Fluo-4 calcium flux; 310,000 compounds, 0.63% hits; AID 588675, 2011; Mas-related G-protein coupled receptor member X1 (Homo sapiens), Q96LB2; B-score at 10 µM; FDSS; active compounds read high;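 active = plate-corrected calcium response at least 3 library SD above typical, normal starting fluorescence, not activating the receptor alone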;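 note: compound read alongside a low EC10 to EC30 dose of BAM8-22 agonist; peak minus trough fluorescence over baseline measured at the second addition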
Target sequence (Q96LB2 whole entry, looked up): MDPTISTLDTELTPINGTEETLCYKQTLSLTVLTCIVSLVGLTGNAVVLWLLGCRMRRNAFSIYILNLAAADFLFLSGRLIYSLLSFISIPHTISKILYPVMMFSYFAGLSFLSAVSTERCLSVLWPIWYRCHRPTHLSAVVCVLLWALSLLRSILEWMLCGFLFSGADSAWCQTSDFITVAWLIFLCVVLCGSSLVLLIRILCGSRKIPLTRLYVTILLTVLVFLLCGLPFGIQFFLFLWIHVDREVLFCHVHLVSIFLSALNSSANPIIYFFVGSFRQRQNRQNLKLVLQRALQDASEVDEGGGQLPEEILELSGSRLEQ
MrgX1 antagonist = antagonists of human MrgX1 receptor, primary screen, HEK293 cells, Fluo-4 calcium flux. BAM8-22 antagonism; active compounds read low. B-score at 10 µM. 310,000 compounds, 1.3% hits;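 active = calcium-response B-score plate-corrected more than 3 library SD below zero, starting fluorescence within 5 deviations, no agonist response on first addition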;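 note: peak minus trough fluorescence over baseline after final BAM8-22 challenge near maximal dose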
MrgX1 ag = agonists of human MrgX1 receptor, primary screen, HEK293 cells, Fluo-4 calcium flux; Fluo-4 calcium fluorescence, agonist mode; active compounds read high; B-score at 10 µM; AID 588627, 2011; 310,000 compounds, 0.44% hits; Mas-related G-protein coupled receptor member X1 (Homo sapiens), Q96LB2;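 active = calcium response B-score plate-corrected fluorescence ratio at least 3 library SD, with starting fluorescence B-score inside 5 SD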
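Assay system: stable human MrgX1 HEK293 cell line. Quantity: 15,000 cells per well. Schedule: cells plated overnight, dye loaded 0.5 h 37 °C, 0.5 h room temperature. Detection: Fluo-4 NW calcium-flux fluorescence, kinetic read. Read-out basis: peak-minus-minimum fluorescence over baseline, converted to B scores. Control set: positive and negative control wells on each plate.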
RGS4 inh = RGS4 inhibitors, primary screen, cell-based, HEK293 M3R inducible RGS4, calcium flux; Fluo-4 calcium flux; active compounds read high; triggered by carbachol at its EC20; 310,000 compounds, 0.45% hits; B-score at 10 µM;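 active = B-score, a plate-corrected calcium signal, over three deviations above library mean, with baseline fluorescence within five deviations of library mean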;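 note: RGS4 expression induced by doxycycline in cells with stable M3 receptor; B-score is computed from the integrated fluorescence ratio over baseline after carbachol; higher B-score means a larger calcium signal and so more RGS4 inhibition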
Target sequence (P49798 whole entry, looked up): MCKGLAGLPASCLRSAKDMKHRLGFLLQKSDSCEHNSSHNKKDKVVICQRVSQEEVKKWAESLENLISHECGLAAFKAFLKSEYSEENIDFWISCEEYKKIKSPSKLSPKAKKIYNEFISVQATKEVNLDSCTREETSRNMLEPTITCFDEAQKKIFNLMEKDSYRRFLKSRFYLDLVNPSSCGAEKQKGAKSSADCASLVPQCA
RGS4 act = RGS4 potentiators or activators, primary screen, cell-based, HEK293 M3R inducible RGS4, calcium flux; B-score at 10 µM; AID 463111, 2010; 310,000 compounds, 0.92% hits; carbachol calcium flux Fluo4; active compounds read low;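 active = B-score of the integrated calcium signal more than 4 SD below the library mean, with starting fluorescence not abnormally high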;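 note: negative B-score means reduced calcium response which marks RGS4 activation or potentiation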
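Also added: carbachol at ECmax as muscarinic agonist stimulus; Assay system: HEK293 cells with stable M3R and inducible RGS4; Timing: overnight RGS4 induction, 30 min dye load 37 °C, 20 min compound RT; Measured by: Fluo4-AM (2 µM) calcium-flux fluorescence, kinetic read.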
RGS4 inh valid = enhanced carbachol calcium response, M3R/RGS4 cells, RGS4 inhibitor project, cell-based, validation screen, HEK293 M3R/RGS4, calcium flux. shares compounds with RGS4 inh. carbachol calcium Fluo-4 fluorescence; carbachol added at its EC20; 0 = buffer wells, 100 = carbachol control. calcium response, % at 10 µM. 1,700 compounds, 65% hits;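 active = duplicate-averaged calcium response above the buffer-only control mean plus 5 SD of those controls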;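 note: integrated fluorescence ratio F max minus min over baseline F0; higher response in RGS4-induced cells means RGS4 inhibition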
M3R Ca ctr = carbachol calcium response in non-induced M3R cells, confirmation, counter-screen for RGS4 inhibitor project, cell-based, HEK293 M3R; 1,900 compounds, 20% hits; AID 493000, 2010; shares compounds with RGS4 inh; activity (percent), % at 10 µM; carbachol calcium Fluo-4; submaximal (EC20) carbachol stimulus; buffer wells 0%, carbachol control wells 100%; call rule not given here;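 note: RGS4 induction absent so cells express M3R without RGS4; higher means more calcium signal and flags a non-specific hit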
RGS4 inh ctr2 = second counter-screen for RGS4 inhibitors: non-induced cells without carbachol | shares compounds with RGS4 inh | HEK293 M3R/RGS4 non-induced, Fluo-4 calcium, no carbachol; normalised: buffer wells 0%, carbachol wells 100% | calcium response (agonist-mode artifact), % at 10 µM | 1,900 compounds, 22% hits | AID 493001;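 active = duplicate-averaged calcium rise in uninduced cells above buffer wells' mean plus 5 SD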
Active calls of the source: *; i = inactive; x = no result given.

SMILES | MrgX1 PAM | MrgX1 antagonist | MrgX1 ag | RGS4 inh | RGS4 act | RGS4 inh valid | M3R Ca ctr | RGS4 inh ctr2
CN1CCN(C(=S)NC(=O)c2ccc(Br)cc2)CC1 | i | i | i | i | i | x | x | x
O=C1CCN(Cc2ccc(O)cc2)CCN1CCO | i | i | i | i | i | x | x | x
CCc1c(C)nc2cc(-c3ccc(Cl)cc3)[nH]n2c1=O | i | i | i | i | i | x | x | x
Cc1[nH]n(-c2ccccc2)c(=O)c1Sc1ccc(Cl)cc1 | i | i | i | i | i | x | x | x
CCc1nnc(NC(=O)c2cc(-c3cccnc3)nc3ccccc23)s1 | i | i | i | i | i | x | i | i
Cc1ccc2nc(-c3cccc(S(=O)(=O)N4CC(C)OC(C)C4)c3)cn2c1 (stereo not drawn) | i | i | i | i | i | x | x | x
COc1ccc(NC(=O)/C(Cl)=C(/Cl)S(=O)(=O)Cc2ccccc2)cn1 | x | x | x | 18* | i | 69%* | 48%* | 15%*
COc1ccc(NC(=O)OCCN2CCN(Cc3ccccc3)CCC2=O)cc1 | i | i | i | i | i | x | x | x
O=C1c2ccccc2NC(c2ccc(-c3cccc([N+](=O)[O-])c3)o2)N1O (stereo not drawn) | i | i | i | i | i | x | i | i
CCSc1nc2ccccc2n1C(=O)/C=C\c1ccc(OC)c(OC)c1 | i | i | i | 14* | i | 22%* | 76%* | 7.5%*
Oc1ccc(Br)cc1/C=N/n1c(C2CCCCC2)n[nH]c1=S | i | i | i | 5.7* | i | 5.0%* | i | i
Nc1c(-c2cccc(Cl)c2)cnn1-c1cccc(C(F)(F)F)c1 | i | i | i | i | i | x | x | x
COc1ccc(/C=N/NC(=O)c2nnn(-c3nonc3N)c2-c2cccc(OC)c2)cc1 | 7.2* | i | i | i | i | x | 30%* | 8.0%*
CC(=O)Nc1cc(Cl)c(N=Cc2ccc(O)cc2O)cc1Cl | i | i | i | 8.1* | i | 16%* | 29%* | i
CCOC(=O)c1nn(-c2ccc3c(c2)CCN3C(C)=O)cc1O | i | i | i | i | i | x | x | x
O=C(CN1C(=O)S/C(=C\C=C\c2ccccc2)C1=O)N1CCCCC1 | i | i | i | i | i | x | i | i
CC1=CC2=NC(=O)/C(=C\c3ccc(OC(=O)c4ccco4)cc3)C(=N)N2O1 | i | i | i | i | i | x | x | x
Cc1cc(Cl)ccc1N(CC(=O)N=Nc1c(O)[nH]c2ccccc12)S(C)(=O)=O | i | i | i | 4.9* | i | 5.5%* | i | i
Cc1ccc(NS(=O)(=O)c2ccc(NC(=O)CN(c3cc([N+](=O)[O-])ccc3C)S(C)(=O)=O)cc2)c(C)c1 | i | i | i | 8.6* | i | 23%* | i | i
COc1ccc(C(CC(=O)O)NC(=O)COc2cc(C)ccc2C)cc1OC (stereo not drawn) | i | i | i | i | i | x | x | x
Cc1ccc(C(=O)/C=C/C(=O)O)cc1 | i | i | i | 16* | i | 64%* | 44%* | 14%*
CCN(CC)CCOCCOC(=O)C1(c2ccccc2)CCCC1 | i | i | i | i | i | x | x | x
CCCCC1=CC2=C(c3ccco3)C(=O)C(C)(OC(=O)c3ccc(OC)cc3)C(=O)C2=CN1CCCOC(C)C (stereo not drawn) | i | i | i | i | i | i | i | i
COc1ccc(C(CNC(=O)COc2cc(C)c(Cl)c(C)c2)N2CCCCC2)cc1 (stereo not drawn) | i | i | i | i | i | x | x | x
CCCC(=O)OCCNc1cc(Sc2nc3ccccc3[nH]2)c2nonc2c1[N+](=O)[O-] | i | i | i | i | i | x | i | 14%*
SMILES | MrgX1 PAM | MrgX1 antagonist | MrgX1 ag | RGS4 inh | RGS4 act | RGS4 inh valid | M3R Ca ctr | RGS4 inh ctr2
O=C(NNC(=S)NC(=O)c1ccccc1[N+](=O)[O-])c1ccccc1[N+](=O)[O-] | i | i | i | i | i | x | x | x
Cc1ccc2nc(-c3ccc(N)cc3)sc2c1 | i | i | i | 5.6* | i | 16%* | i | i
CCSc1ccccc1-c1nc(-c2ccncc2)no1 | i | i | i | i | i | x | x | x
COc1ccc(Nc2nc(NC(C)(C)C)nc(N3CCCC3)n2)c(OC)c1 | i | i | i | i | i | i | i | i
Cc1sc(NC(=O)c2cc(-c3ccccc3)nc3ccccc23)c(C(N)=O)c1C | i | i | i | i | i | x | i | i
CCCCCOC(=O)Cn1c(=O)oc2ccccc21 | i | i | i | i | i | x | x | x
COc1cc(OC)c(N(C)C(=O)c2cc3c(s2)-c2ccccc2S(=O)(=O)C3)cc1Cl | i | i | i | 17* | i | 28%* | 50%* | i
O=C(c1cc(-c2ccc(Cl)cc2Cl)on1)N1CCCC1 | i | i | i | i | i | x | x | x
COc1ccc(C2=NN(CN3C(=O)C(=O)c4ccccc43)C(c3ccc(OC)cc3)C2)cc1 (stereo not drawn) | i | i | i | i | i | x | 35%* | i
COc1ccc(N2CCN(C(=O)CCC(=O)N3CCOc4ccc(Cl)cc43)CC2)cc1 | i | i | i | i | i | x | x | x
Cc1ccc(C(C[N+](=O)[O-])c2c(C)[nH]n(-c3ccccc3)c2=O)cc1 (stereo not drawn) | i | i | 36* | 6.7* | i | 7.0%* | 32%* | 17%*

Bioassay records deposited in PubChem by Johns Hopkins Ion Channel Center.
